Test results: ChEMBL document CHEMBL3085645, “Design, synthesis and biological evaluation of phosphorodiamidate prodrugs of antiviral and anticancer nucleosides” (Eur J Med Chem, 2013)

Assays:
[1] = test system: Huh-7; assay: Cytotoxicity against human HuH7 cells; type: cell-based; conditions: human, huh-7
[2] = test system: Hepatitis C virus; assay: Antiviral activity against Hepatitis C virus genotype 1b infected in human HuH7 cells assessed as inhibition of viral replication; type: functional, organism-based, Hepacivirus hominis
[3] = test system: HeLa; assay: Cytostatic activity against thymidine kinase-deficient human HeLa cells assessed as growth inhibition after 3 days by particle counting analysis; type: functional, cell-based; conditions: 72 h
In short: (§1)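 Tumor cells seeded and exposed to a range of compound concentrations. Cell number counted with a particle counter after 2 days (L1210, L1210/TK) or 3 days (CEM, CEM/TK, HeLa, HeLa TK, Caco-2, Colo-320).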

[4] = test system: L1210; assay: Cytostatic activity against thymidine kinase-deficient mouse L1210 cells assessed as growth inhibition after 2 days by particle counting analysis; type: functional, cell-based; conditions: L1210, 48 h; in short: as §1
[5] = test system: Caco-2; assay: Cytostatic activity against human Caco2 cells assessed as growth inhibition after 3 days by particle counting analysis; type: functional, cell-based; conditions: Caco-2, 72 h; in short: as §1
[6] = test system: Human immunodeficiency virus 2; assay: Antiviral activity against HIV2 ROD infected in human CEM cells assessed as virus-induced giant cell formation after 4 days by microscopic analysis; type: functional, organism-based; conditions: Human immunodeficiency virus 2, ISOLATE ROD, CCRF-CEM, 96 h
In short: (§2)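 CEM cells (∼3 × 10^5 cells/cm3) infected with 100 CCID50/mL of HIV-1(IIIB) or HIV-2(ROD), seeded into wells with compound dilutions. Giant cell formation examined microscopically after 4 days at 37 °C.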

[7] = test system: CCRF-CEM; assay: Cytostatic activity against thymidine kinase-deficient human CEM cells assessed as growth inhibition after 3 days by particle counting analysis; type: functional, cell-based; conditions: 72 h; in short: as §1
[8] = test system: COLO 320; assay: Cytostatic activity against human COLO320 cells assessed as growth inhibition after 3 days by particle counting analysis; type: functional, cell-based; conditions: COLO 320, 72 h; in short: as §1
[9] = test system: Human immunodeficiency virus 1; assay: Antiviral activity against HIV1 3B infected in human CEM cells assessed as virus-induced giant cell formation after 4 days by microscopic analysis; type: functional, organism-based; conditions: Human immunodeficiency virus 1, 3B, CCRF-CEM, 96 h; in short: as §2
[10] = test system: HeLa; assay: Cytostatic activity against human HeLa cells assessed as growth inhibition after 3 days by particle counting analysis; type: functional, cell-based; conditions: 72 h; in short: as §1
[11] = test system: CCRF-CEM; assay: Cytostatic activity against human CEM cells assessed as growth inhibition after 3 days by particle counting analysis; type: functional, cell-based; conditions: 72 h; in short: as §1
[12] = test system: L1210; assay: Cytostatic activity against mouse L1210 cells assessed as growth inhibition after 2 days by particle counting analysis; type: functional, cell-based; conditions: L1210, 48 h; in short: as §1
[13] = test system: CCRF-CEM; assay: Cytotoxicity against human CEM cells; type: cell-based
[14] = test system: Human alphaherpesvirus 2; assay: Antiviral activity against Herpes simplex virus 2 G infected in HEL cells assessed as inhibition of virus-induced cytopathicity; type: functional, organism-based; conditions: Human alphaherpesvirus 2, strain G
[15] = test system: Human alphaherpesvirus 1; assay: Antiviral activity against acyclovir-resistant thymidine kinase-deficient Herpes simplex virus 1 KOS infected in HEL cells assessed as inhibition of virus-induced cytopathicity; type: functional, organism-based; conditions: Human alphaherpesvirus 1, KOS
[16] = test system: Human alphaherpesvirus 1; assay: Antiviral activity against Herpes simplex virus 1 KOS infected in HEL cells assessed as inhibition of virus-induced cytopathicity; type: functional, organism-based; conditions: Human alphaherpesvirus 1, KOS
[17] = test system: Felid alphaherpesvirus 1; assay: Antiviral activity against Feline herpesvirus infected in cat CRFK cells assessed as inhibition of virus-induced cytopathicity; type: functional, organism-based; conditions: Felid alphaherpesvirus 1, CRFK
[18] = Cytotoxicity against HEL cells; type: cell-based; conditions: human

SMILES	IC50 [3] [µM]	EC50 [6] [µM]	EC50 [9] [µM]	IC50 [10] [µM]	IC50 [11] [µM]	IC50 [12] [µM]	CC50 [13] [µM]	other results
C[C@H](NP(=O)(N[C@@H](C)C(=O)OCC(C)(C)C)OC[C@H]1O[C@@H](n2cnc(C(N)=O)n2)[C@H](O)[C@@H]1O)C(=O)OCC(C)(C)C	–	–	–	–	–	–	–	CC50 ([1]; read-out: ED50 (the source's name)): > 100 µM; EC50 ([2]; Huh-7, read-out: ED50 (the source's name)): > 100 µM
Cc1cn([C@H]2C=C[C@@H](CO)O2)c(=O)[nH]c1=O [STAVUDINE]	> 250	0.58	0.39	> 250	–	–	–	IC50 [4]: ≥ 250 µM; IC50 [5]: > 250 µM; IC50 [7]: > 250 µM; IC50 [8]: 159 µM
C[C@H](NP(=O)(N[C@@H](C)C(=O)OCC(C)(C)C)OC[C@@H]1C=C[C@H](n2cnc3c(NC4CC4)nc(N)nc32)C1)C(=O)OCC(C)(C)C	–	1.2	1.5	36	27	48	–	–
Cc1cn([C@H]2C[C@H](N=[N+]=[N-])[C@@H](COP(=O)(N[C@@H](C)C(=O)OCc3ccccc3)N[C@@H](C)C(=O)OCc3ccccc3)O2)c(=O)[nH]c1=O	–	0.03	0.0092	–	–	–	30	–
Nc1nc(NC2CC2)c2ncn([C@H]3C=C[C@@H](CO)C3)c2n1 [ABACAVIR]	–	18	23	170	> 250	> 250	> 250	–
Nc1ncnc2c1ncn2[C@H]1CC[C@@H](CO)O1	–	2.8	7.2	> 250	> 250	> 250	> 250	–
COC(=O)[C@H](C)NP(=O)(N[C@@H](C)C(=O)OC)OC[C@H]1O[C@@H](n2cnc(C(N)=O)c2N)[C@H](O)[C@@H]1O	> 250	–	–	> 250	> 250	≥ 250	–	EC50 [14]: > 100 µM; EC50 [15]: > 100 µM; EC50 [16]: > 100 µM; EC50 [17]: > 100 µM; MCC [18]: > 100 µM
Nc1ccn([C@@H]2CS[C@H](CO)O2)c(=O)n1 [LAMIVUDINE]	> 250	0.18	0.099	> 250	> 250	> 250	> 250	IC50 [4]: > 250 µM; IC50 [5]: > 250 µM; IC50 [7]: > 250 µM; IC50 [8]: > 250 µM
C[C@H](NP(=O)(N[C@@H](C)C(=O)OCC(C)(C)C)OC[C@@H]1CC[C@H](n2cnc3c(N)ncnc32)O1)C(=O)OCC(C)(C)C	–	0.049	0.1	–	36	76	35	–
Cc1cn([C@H]2C=C[C@@H](COP(=O)(N[C@@H](C)C(=O)OC3CCCCC3)N[C@@H](C)C(=O)OC3CCCCC3)O2)c(=O)[nH]c1=O	36	0.38	0.15	96	73	29	–	IC50 [4]: 25 µM; IC50 [5]: 135 µM; IC50 [7]: 54 µM
C[C@H](NP(=O)(N[C@@H](C)C(=O)OCc1ccccc1)OC[C@@]1(N=[N+]=[N-])O[C@@H](n2ccc(=O)[nH]c2=O)[C@H](O)[C@@H]1O)C(=O)OCc1ccccc1	–	–	–	–	–	–	–	CC50 ([1]; read-out: CC50): > 100 µM; EC50 ([2]; Huh-7, read-out: EC50): > 40 µM
C[C@H](NP(=O)(N[C@@H](C)C(=O)OCc1ccccc1)OC[C@H]1O[C@@H](n2ccc(N)nc2=O)CS1)C(=O)OCc1ccccc1	38	> 50	> 50	93	116	86	–	IC50 [4]: 57 µM; IC50 [5]: 87 µM; IC50 [7]: 106 µM; IC50 [8]: 85 µM
CCCCCc1ccc(-c2cc3cn([C@H]4C[C@H](O)[C@@H](COP(=O)(N[C@@H](C)C(=O)OCc5ccccc5)N[C@@H](C)C(=O)OCc5ccccc5)O4)c(=O)nc3o2)cc1	–	–	–	–	–	–	–	EC50 [14]: > 100 µM; EC50 [15]: > 100 µM; EC50 [16]: > 100 µM; EC50 [17]: > 100 µM; MCC [18]: > 100 µM
C[C@H](NP(=O)(N[C@@H](C)C(=O)OCc1ccccc1)OC[C@@H]1C=C[C@H](n2cnc3c(NC4CC4)nc(N)nc32)C1)C(=O)OCc1ccccc1	–	1.1	0.56	23	19	54	–	–
CCCCCc1ccc(-c2cc3cn([C@H]4C[C@H](O)[C@@H](CO)O4)c(=O)nc3o2)cc1 [CF1743]	–	–	–	–	–	–	–	MCC [18]: ≥ 20 µM
